Laboratory results taken from ChEMBL document CHEMBL3400028, “Evaluation of Aconitum diterpenoid alkaloids as antiproliferative agents” (2015).

Key:
Format in all cases: functional
[1] = system: A549; test: Antiproliferative activity against human A549 cells by sulforhodamine B assay
Procedure, shortened: (§1)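 Cells in RPMI 1640 (25 mM HEPES, 2 mM L-glutamine, 10% heat-inactivated FBS, antibiotics) at 37 °C, 5% CO2. Seeded at 3–5 × 10³/well with graded concentrations, paclitaxel as assay control, for 72 h. TCA-fixed, stained with 0.04% SRB, dye dissolved in 10 mM Tris, A515 read. GI50 is the concentration halving absorbance versus untreated cells; three or more experiments.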

[2] = system: DU-145; test: Antiproliferative activity against human DU145 cells by sulforhodamine B assay; procedure, shortened: as §1
[3] = system: KB; test: Antiproliferative activity against human KB cells by sulforhodamine B assay; procedure, shortened: as §1
[4] = Antiproliferative activity against multidrug-resistant P-gp expressing human KBVIN cells by sulforhodamine B assay
Procedure, shortened: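 Vincristine-resistant KB subline kept in 100 nM vincristine, then grown 7–10 days without it before testing. RPMI 1640 with 10% FBS, 37 °C, 5% CO2. 3–5 × 10³ cells/well exposed 72 h to a concentration series, paclitaxel as assay control. SRB staining after TCA fixation, A515 read. GI50 is the 50% absorbance reduction versus untreated cells; three or more experiments.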

[5] = Selectivity ratio of GI50 for human KB cells to GI50 for multidrug-resistant P-gp expressing human KBVIN cells
Procedure, shortened: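 Ratio of GI50 in parental KB to GI50 in P-gp-overexpressing KB-VIN. […] KB-VIN cells were grown 7–10 days without vincristine before the assay.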

| SMILES | GI50 [1] [µM] | GI50 [2] [µM] | GI50 [3] [µM] | GI50 [4] [µM] | RatioGI50 [5] |
| --- | --- | --- | --- | --- | --- |
| CC(=O)O[C@H]1C(=O)[C@@]2(C)[C@H]([C@H](OC(=O)c3ccccc3)[C@]3(O)C[C@H](OC(=O)[C@H](O)[C@@H](NC(=O)c4ccccc4)c4ccccc4)C(C)=C1C3(C)C)[C@]1(OC(C)=O)CO[C@@H]1C[C@@H]2O [PACLITAXEL] | 0.0071 | 0.0057 | 0.0064 | 0.95 | 0.0067 |
| C=C1[C@H]2C[C@H]3C4N5C[C@]6(C)CCC[C@]47[C@H]([C@H]2O)C3(C[C@]5(O)[C@H]67)[C@@H]1O [PSEUDOKOBUSINE] | > 20 | > 20 | > 20 | > 20 | >20 |
| CCN1C[C@]2(C)CC[C@H](OC)[C@@]34[C@@H]5C[C@H]6[C@H](O)[C@@H]5[C@@]5(C[C@@H]6OC)OCO[C@@]5(C(=O)[C@H]23)[C@@H]14 [YUNNADELPHININE] | > 20 | > 20 | > 20 | > 20 | >20 |
